Each structure is given as a SMILES string.

A short description of series [1]: Inhibition of […] mouse thymoma viral oncogene homolog 1 (unknown origin) at 10 uM relative to control. The conditions noted are these: Homo sapiens, condition thrombotic disease.
For series [2], the target named is Ribosomal protein S6 kinase alpha-3 (Homo sapiens) (UniProt P51812). As to the kind of experiment: Inhibition of human MAPKAPK1B at 10 uM relative to control.
In series [3] the target is SRSF protein kinase 1 (Homo sapiens) (UniProt Q96SB4). Put plainly: Inhibition of human SRPK1 at 10 uM relative to control.
Series [4] deals with Myosin light chain kinase, smooth muscle (Homo sapiens) (UniProt Q15746). As to the kind of experiment: Inhibition of human smMLCK at 10 uM relative to control.
Series [5] can be described thus: Plasma concentration in Sprague-Dawley rat hyperinsulinemic-euglycemic glucose clamp model at […], iv for 2 mins followed by 50 ug/kg/min, iv for 28 mins. Type of series: ADME, organism-based. The conditions noted are these: time 30 min. The method, boiled down: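 Plasma drug levels were sampled during the drug-infusion clamp period (Clamp2) in anesthetized rats under a human-insulin hyperinsulinemic–euglycemic clamp. I.v. regimens were 1000 μg kg−1 + 50 μg kg min−1 or 6000 μg kg−1 + 300 μg kg min−1; mean ± SEM, n = 4–5/group.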

The next series has as its system Rattus norvegicus. Put plainly: Insulin sensitizing activity in Sprague-Dawley rat hyperinsulinemic-euglycemic glucose clamp model assessed as total insulin level during infusion of human insulin at 6000 ug/kg/min, iv for 2 mins followed by 300 ug/kg/min, iv for 28 mins measured during clamp 1 (reference value: 2.2 +/- 0.1 nM). Type of series: functional. As to conditions: time 30 min, 0.5 h. The method, boiled down: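 Anesthetized rats; hyperinsulinemic–euglycemic clamp with human insulin infused. A baseline clamp (Clamp1) was followed by a second clamp (Clamp2) with vehicle or drug i.v. The drug was given as a low dose (1000 μg kg−1 + 50 μg kg min−1) or a high dose (6000 μg kg−1 + 300 μg kg min−1). Steady-state glucose infusion rate for euglycemia was recorded, with plasma glucose, human insulin and total insulin; mean ± SEM, n = 4–5/group.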

The nature of series [6]: Toxicity in Sprague-Dawley rat assessed as change in heart rate at 30000 ug/kg, iv for 2 mins followed by 1500 ug/kg/min, iv for 28 mins. Type of series: organism-based. The conditions noted are these: in vivo, 30 mg/kg, 0.5 h, time 30 min. The gist of the method:
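Overnight-fasted anesthetized rats got three consecutive escalating i.v. doses over 30 min each (n = 4/group). Heart rate and blood pressure were followed alongside end-of-interval blood samples for plasma drug exposure, glucose and insulin (relative HOMA index experiments).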

Series [7] in a line: Elimination half life in human at 40.5 to 455.8 mg, iv administered for 3 hrs via infusion by LC-MS/MS analysis. The conditions noted are these: in vivo, dose 40.5-455.8 mg, read-out: beta t1/2. Type of series: ADME, organism-based. The gist of the method: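 Randomized, double-blind, placebo-controlled single ascending-dose study in healthy male volunteers aged 18–36. Each subject received a 3-h i.v. infusion (0.9–455.8 mg). Plasma levels were measured by protein precipitation and LC-MS/MS (LLOQ 0.005 μm), with non-compartmental PK analysis. Half-life was calculated only for the four highest dose groups. The 3-h sample was taken as Css.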

Sequence of Myosin light chain kinase, smooth muscle (Homo sapiens) (Q15746 whole entry, the tested form may be a part): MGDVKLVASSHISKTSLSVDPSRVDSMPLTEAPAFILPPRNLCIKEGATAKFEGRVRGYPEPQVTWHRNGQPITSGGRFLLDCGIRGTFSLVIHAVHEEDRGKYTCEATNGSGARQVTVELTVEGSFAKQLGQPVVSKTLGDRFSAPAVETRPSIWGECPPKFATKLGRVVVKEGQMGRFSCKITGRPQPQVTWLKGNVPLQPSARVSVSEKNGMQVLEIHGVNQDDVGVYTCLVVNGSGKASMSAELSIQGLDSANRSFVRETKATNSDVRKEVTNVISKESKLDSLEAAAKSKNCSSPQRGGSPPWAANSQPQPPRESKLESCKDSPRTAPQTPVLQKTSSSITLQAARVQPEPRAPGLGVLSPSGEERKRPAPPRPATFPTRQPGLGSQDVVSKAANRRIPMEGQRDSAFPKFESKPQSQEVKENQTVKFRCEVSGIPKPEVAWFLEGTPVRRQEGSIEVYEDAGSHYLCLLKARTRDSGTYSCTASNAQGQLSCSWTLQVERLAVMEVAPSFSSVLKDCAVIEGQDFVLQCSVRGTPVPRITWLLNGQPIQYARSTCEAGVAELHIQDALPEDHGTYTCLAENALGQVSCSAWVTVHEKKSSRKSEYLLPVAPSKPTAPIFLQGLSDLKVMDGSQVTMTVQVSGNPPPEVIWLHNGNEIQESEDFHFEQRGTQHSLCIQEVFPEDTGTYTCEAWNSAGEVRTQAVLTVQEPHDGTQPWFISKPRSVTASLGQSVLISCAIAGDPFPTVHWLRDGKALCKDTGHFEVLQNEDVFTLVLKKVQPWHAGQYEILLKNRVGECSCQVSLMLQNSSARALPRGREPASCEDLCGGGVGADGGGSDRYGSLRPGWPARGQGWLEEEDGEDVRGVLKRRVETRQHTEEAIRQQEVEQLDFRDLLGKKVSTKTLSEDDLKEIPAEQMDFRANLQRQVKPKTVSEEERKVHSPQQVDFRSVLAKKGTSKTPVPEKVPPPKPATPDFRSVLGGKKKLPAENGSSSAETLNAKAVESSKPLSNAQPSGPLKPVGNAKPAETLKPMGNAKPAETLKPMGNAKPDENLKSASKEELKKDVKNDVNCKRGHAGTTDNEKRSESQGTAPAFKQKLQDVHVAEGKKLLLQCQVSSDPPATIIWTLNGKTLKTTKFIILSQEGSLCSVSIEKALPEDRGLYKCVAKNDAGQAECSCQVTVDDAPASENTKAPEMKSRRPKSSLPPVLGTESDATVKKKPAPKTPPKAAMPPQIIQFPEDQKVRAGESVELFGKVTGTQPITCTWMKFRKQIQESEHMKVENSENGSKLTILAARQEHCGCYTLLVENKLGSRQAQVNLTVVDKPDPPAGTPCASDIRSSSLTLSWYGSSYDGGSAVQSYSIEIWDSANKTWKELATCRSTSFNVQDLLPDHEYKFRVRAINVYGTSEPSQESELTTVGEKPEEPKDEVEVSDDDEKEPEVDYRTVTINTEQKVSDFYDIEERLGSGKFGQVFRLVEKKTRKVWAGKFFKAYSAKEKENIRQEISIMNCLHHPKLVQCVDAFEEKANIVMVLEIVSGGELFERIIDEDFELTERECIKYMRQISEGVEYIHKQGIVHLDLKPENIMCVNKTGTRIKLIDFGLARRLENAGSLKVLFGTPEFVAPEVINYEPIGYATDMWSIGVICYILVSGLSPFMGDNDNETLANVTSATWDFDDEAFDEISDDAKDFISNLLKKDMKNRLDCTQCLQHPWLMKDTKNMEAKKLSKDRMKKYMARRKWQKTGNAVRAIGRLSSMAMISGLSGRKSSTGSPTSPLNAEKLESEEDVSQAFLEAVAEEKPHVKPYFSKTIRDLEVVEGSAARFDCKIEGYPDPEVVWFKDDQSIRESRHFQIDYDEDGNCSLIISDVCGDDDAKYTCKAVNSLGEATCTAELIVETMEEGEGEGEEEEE
Sequence of SRSF protein kinase 1 (Homo sapiens) (Q96SB4 whole entry): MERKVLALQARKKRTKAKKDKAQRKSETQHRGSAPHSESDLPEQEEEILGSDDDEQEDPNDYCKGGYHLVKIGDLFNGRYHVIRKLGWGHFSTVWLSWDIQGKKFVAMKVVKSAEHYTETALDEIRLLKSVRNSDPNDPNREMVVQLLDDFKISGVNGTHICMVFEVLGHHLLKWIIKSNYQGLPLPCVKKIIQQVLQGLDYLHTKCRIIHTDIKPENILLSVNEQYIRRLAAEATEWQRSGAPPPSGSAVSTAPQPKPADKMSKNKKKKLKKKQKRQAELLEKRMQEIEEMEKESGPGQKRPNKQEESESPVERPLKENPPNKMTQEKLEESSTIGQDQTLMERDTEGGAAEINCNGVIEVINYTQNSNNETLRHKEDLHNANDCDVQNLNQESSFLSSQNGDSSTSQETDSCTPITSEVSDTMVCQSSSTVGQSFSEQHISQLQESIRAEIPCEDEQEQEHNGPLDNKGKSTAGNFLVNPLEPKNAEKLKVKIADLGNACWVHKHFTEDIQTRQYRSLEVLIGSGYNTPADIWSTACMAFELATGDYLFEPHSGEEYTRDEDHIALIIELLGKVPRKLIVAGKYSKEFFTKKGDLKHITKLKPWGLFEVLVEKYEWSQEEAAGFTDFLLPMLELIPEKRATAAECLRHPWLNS
Sequence of Ribosomal protein S6 kinase alpha-3 (Homo sapiens) (P51812 whole entry): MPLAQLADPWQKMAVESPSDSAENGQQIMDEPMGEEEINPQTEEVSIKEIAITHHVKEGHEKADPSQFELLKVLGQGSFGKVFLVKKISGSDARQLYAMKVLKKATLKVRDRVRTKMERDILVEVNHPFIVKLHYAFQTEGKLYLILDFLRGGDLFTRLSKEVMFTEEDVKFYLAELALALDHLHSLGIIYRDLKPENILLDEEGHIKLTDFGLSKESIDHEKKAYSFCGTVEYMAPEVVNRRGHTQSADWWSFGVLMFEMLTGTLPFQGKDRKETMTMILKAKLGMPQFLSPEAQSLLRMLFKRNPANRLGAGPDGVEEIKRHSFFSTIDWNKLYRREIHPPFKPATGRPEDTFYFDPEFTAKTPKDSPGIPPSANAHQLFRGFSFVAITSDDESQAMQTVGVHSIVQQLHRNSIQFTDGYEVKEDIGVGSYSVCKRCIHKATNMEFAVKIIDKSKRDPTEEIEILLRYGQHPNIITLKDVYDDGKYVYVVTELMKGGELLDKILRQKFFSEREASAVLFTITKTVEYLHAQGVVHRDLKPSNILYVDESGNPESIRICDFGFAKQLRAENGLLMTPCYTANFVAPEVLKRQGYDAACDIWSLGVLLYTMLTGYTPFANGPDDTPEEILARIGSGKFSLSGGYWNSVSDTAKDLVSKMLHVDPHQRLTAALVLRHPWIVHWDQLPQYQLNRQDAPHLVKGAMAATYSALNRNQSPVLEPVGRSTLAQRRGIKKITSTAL

On to `Cc1cc([C@@H](C)Nc2ccccc2C(=O)O)c2nc(N3CCOCC3)cc(=O)n2c1` [AZD-6482], for which, in series [1], the inhibition at 10 µM was determined as 2.1%. For the same molecule, the inhibition was 15% in series [2], -9.4% in series [3] and 2.6% in series [4]. Further, in series [5], the concentration at 0.5 h was found to be 2300 nM. Further, the Activity is 2.3 nM in the series with Rattus norvegicus and “Non-Toxic” in series [6]. In addition, the half-life in series [7] was roughly 20 min.

For orientation: inhibition means the drop in the measured response relative to a control, in per cent.

(Values after ChEMBL document CHEMBL5678808, “Human target validation of phosphoinositide 3-kinase (PI3K)β: effects on platelets and insulin sensitivity, using AZD6482 a novel PI3Kβ inhibitor” (J Thromb Haemost, 2012).)
